Results published in article PMC4869831 (Nature structural & molecular biology, 2011).

Columns and labels:
ATR = ATR (Mus musculus, UniProt Q9JKK8); assay type: cell-based; conditions: increasing doses of caffeine
Method in brief: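 3T3 TopBP1-ER mouse cells (15000/well) were plated the day before on gelatine-coated wells. Graded caffeine doses were added for 15 min at 37 °C, then 4-OHT for 60 min at 37 °C. Cells were paraformaldehyde-fixed and stained for γH2AX by immunofluorescence. Automated 10x imaging gave mean γH2AX per DAPI-masked nucleus from ≥300 cells/well. Values were normalized to no-4-OHT (min) and 4-OHT-only (max) controls. Error bars s.d.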

IGF-IR = conditions: equally potent on both kinases in vitro; cited from earlier work

Sequence of ATR (Q9JKK8 whole entry): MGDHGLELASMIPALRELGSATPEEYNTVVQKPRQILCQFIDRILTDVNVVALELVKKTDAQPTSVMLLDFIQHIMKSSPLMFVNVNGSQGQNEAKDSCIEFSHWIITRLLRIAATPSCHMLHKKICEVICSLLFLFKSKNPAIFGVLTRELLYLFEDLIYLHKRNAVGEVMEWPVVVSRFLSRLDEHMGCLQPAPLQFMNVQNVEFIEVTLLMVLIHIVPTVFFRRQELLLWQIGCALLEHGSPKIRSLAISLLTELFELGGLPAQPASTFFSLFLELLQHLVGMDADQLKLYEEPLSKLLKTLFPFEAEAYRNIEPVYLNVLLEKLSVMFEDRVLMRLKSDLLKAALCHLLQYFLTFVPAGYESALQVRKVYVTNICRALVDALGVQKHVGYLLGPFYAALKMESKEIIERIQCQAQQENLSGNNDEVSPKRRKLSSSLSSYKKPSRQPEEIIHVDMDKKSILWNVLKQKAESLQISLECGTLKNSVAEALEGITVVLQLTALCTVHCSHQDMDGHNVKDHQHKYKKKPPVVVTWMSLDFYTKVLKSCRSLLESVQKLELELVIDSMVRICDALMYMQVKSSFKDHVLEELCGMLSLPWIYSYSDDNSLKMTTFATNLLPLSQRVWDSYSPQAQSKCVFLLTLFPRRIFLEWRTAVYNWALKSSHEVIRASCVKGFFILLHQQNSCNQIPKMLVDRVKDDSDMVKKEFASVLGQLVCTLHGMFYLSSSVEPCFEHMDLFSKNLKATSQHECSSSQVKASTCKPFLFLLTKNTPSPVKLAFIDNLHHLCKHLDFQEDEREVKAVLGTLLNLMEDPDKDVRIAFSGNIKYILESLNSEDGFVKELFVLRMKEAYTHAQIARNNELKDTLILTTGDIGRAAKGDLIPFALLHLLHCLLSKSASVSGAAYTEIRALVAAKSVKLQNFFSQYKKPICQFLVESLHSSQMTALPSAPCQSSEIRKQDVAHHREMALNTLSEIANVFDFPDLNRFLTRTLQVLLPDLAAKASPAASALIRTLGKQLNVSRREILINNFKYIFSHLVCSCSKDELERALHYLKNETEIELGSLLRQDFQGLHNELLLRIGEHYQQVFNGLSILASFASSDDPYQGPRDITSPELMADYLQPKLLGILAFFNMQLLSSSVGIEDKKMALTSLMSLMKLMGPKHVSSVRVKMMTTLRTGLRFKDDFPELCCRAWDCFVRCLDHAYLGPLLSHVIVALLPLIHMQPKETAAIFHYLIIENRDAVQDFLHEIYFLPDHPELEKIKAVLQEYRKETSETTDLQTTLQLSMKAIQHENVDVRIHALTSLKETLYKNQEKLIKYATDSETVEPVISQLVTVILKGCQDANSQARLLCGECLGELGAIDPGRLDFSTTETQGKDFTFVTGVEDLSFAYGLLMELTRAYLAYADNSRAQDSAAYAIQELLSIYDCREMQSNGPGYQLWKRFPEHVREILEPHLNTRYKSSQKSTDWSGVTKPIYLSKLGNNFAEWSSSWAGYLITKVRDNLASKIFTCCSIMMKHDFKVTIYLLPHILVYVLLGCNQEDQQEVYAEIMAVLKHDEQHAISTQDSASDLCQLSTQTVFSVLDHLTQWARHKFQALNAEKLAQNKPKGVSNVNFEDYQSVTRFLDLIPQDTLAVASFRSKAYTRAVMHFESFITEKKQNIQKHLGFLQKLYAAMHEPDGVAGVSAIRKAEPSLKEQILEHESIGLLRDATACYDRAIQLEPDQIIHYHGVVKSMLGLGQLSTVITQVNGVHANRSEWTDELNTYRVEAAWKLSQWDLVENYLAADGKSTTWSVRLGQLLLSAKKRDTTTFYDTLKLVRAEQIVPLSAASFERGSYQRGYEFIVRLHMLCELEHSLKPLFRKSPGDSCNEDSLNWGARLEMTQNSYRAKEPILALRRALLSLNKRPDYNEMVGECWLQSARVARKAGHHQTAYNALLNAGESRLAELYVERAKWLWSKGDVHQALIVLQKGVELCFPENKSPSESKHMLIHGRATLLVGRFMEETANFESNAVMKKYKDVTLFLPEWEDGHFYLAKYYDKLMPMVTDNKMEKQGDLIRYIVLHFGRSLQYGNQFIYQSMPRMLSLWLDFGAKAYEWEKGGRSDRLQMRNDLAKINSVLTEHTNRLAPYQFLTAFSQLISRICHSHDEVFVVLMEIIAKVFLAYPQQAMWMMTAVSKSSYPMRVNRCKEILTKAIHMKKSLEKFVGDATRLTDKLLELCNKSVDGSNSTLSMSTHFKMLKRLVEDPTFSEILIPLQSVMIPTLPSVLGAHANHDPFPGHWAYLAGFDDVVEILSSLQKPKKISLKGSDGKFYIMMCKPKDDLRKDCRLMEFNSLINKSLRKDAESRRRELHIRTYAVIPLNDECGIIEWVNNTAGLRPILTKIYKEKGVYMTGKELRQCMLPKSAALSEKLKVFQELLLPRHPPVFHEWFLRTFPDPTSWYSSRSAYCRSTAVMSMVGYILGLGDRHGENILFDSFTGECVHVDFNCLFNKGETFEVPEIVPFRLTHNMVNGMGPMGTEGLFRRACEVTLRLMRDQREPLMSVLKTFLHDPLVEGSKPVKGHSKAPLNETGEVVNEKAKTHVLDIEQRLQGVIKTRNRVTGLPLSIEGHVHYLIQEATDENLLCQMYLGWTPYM

| nuclear γH2AX signal induced by 4-OHT (ATR) | SMILES | selectivity against IGF-IR vs InsR in cellulo (IGF-IR) |
| --- | --- | --- |
| stepwise decrease in the γH2AX signal | Cn1c(=O)c2c(ncn2C)n(C)c1=O [Caffeine] |  |
|  | Nc1ncnc2c1c(-c1cccc(OCc3ccccc3)c1)cn2[C@H]1C[C@@H](CN2CCC2)C1 [NVP-AEW541] | 26 fold |
